From ChEMBL document CHEMBL1153293, “Discovery and optimization of piperidyl benzamide derivatives as a novel class of 11beta-HSD1 inhibitors” (Bioorg Med Chem Lett, 2009) come the findings set out here.

A short description of series [1]: Metabolic stability in human liver microsome assessed as compound remaining after 30 mins. The class given is ADME. The settings on record: liver microsomes, read-out: Stability.
Series [2] in a line: Metabolic stability in rat liver microsome assessed as compound remaining after 30 mins. The class given is ADME. The settings on record: liver microsomes, read-out: Stability.
The target of series [3] is T1, Nuclear receptor subfamily 1 group I member 2 (Homo sapiens, UniProt O75469).
T1 sequence (O75469 whole entry): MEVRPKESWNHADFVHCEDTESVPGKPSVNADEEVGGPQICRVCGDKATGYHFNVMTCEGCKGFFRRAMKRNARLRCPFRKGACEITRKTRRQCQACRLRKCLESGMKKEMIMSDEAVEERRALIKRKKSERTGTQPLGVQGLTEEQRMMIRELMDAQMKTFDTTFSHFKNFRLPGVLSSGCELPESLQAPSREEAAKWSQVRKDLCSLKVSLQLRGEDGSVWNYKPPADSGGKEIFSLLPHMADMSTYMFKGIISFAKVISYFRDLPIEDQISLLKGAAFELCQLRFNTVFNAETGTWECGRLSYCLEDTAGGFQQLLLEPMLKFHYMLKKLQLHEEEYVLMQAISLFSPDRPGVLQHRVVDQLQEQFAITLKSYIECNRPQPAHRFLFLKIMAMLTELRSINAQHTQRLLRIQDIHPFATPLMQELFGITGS
The series is described as follows: Activity at human PXR receptor transfected in human HepG2 cells assessed as receptor activation at 2 uM by luciferase based reporter gene assay relative to rifampin. The settings on record: hepg2, 2 µM. The class given is cell-based. Summed up: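 HepG2 cells transfected with human PXR cDNA and a luciferase reporter construct driven by the CYP3A4 gene. Cells were exposed to test article, and luciferase activity was read by chemiluminescence. Rifampin at 10 µM served as the positive control.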

The test system of series [4] is HeLa. Kind of series: Cytotoxicity against human HeLa cells. In kind it is functional, cell-based.
Series [5] is described as follows: Oral bioavailability in rat at 2.0 mg/kg. In kind it is ADME, organism-based. The settings on record: in vivo. Summed up: (§1)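 Rats received each compound both iv (0.39, 0.50 or 0.51 mg/kg, depending on compound) and orally at 2.0 mg/kg. Plasma clearance was taken from the iv arm and oral bioavailability (%F) from the po dose.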
Series [6] is described as follows: Metabolic stability in human hepatocyte assessed as compound remaining after 90 mins. In kind it is ADME, cell-based. The settings on record: hepatocytes, read-out: Stability.
Series [7] is described as follows: Metabolic stability in rat hepatocyte assessed as compound remaining after 90 mins. The settings on record: hepatocytes, read-out: Stability. In kind it is ADME, cell-based.
Series [8] in a line: Clearance in rat at 0.39 mg/kg, iv. The settings on record: in vivo. In kind it is ADME, organism-based. Details: dose 0.39 mg/kg, route intravenous. Summed up:
as §1

Series [9] can be described thus: Fraction unbound in human plasma. The class given is ADME, cell-free. The procedure, abridged:
(§2)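 Unbound fraction (fu) in plasma was measured with a 4 h ultracentrifugation protocol, with samples analyzed by mass spectrometry.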

The nature of series [10]: Fraction unbound in rat plasma. In kind it is ADME, cell-free. Summed up: as §2
The nature of series [11]: Clearance in rat at 0.50 mg/kg, iv. The settings on record: in vivo, 0.5 mg/kg. The class given is ADME, organism-based. Details: dose 0.5 mg/kg, route intravenous. Summed up: as §1
For series [12], the target named is T2, 11-beta-hydroxysteroid dehydrogenase 1 (Homo sapiens, UniProt P28845). The series is described as follows: Inhibition of human recombinant 11beta-HSD1 expressed in baculovirus system by scintillation proximity assay.
T2 sequence (P28845 whole entry): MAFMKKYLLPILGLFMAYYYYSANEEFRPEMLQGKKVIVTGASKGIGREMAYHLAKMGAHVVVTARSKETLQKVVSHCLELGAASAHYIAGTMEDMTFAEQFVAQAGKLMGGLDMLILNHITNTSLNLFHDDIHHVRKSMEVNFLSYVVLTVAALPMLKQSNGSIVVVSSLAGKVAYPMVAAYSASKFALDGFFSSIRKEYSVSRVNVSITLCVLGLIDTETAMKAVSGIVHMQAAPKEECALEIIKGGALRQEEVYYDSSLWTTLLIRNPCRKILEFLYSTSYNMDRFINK
The target in series [13] is T2, 11-beta-hydroxysteroid dehydrogenase 1. The series is described as follows: Inhibition of human recombinant 11beta-HSD1 expressed HEK293 cells by scintillation proximity assay. The class given is cell-based.
The target is the same in series [14]. The series is described as follows: Inhibition of human recombinant 11beta-HSD1 expressed HEK293 cells by scintillation proximity assay in presence of human serum albumin. The class given is cell-based.
Series [15] is described as follows: Clearance in rat at 0.51 mg/kg, iv. In kind it is ADME, organism-based. Details: dose 0.51 mg/kg, route intravenous. The settings on record: in vivo. The procedure, abridged:
as §1

Regarding `C[C@](O)(c1ccc(C(=O)N(C2CC2)[C@H]2CC[C@H](CC3(C#N)CC3)CC2)cc1)C(F)(F)F`, the remaining at 0.5 h in series [1] and in [2] was more than 90% in each case. Also, the Activity in series [3] stood at 60%. This compound also came in with a half-maximal inhibitory concentration (IC50) in series [4] of 4 µM.
As to `CC(C)(C[C@H]1CC[C@H](N(C(=O)c2ccc([C@](C)(O)C(F)(F)F)cc2)C2CC2)CC1)C(N)=O`, the remaining at 0.5 h in series [1] and in series [2] was more than 90% throughout. Further, in series [3], the Activity came to 4%. The IC50 in [4] was more than 10 µM. Moreover, in [5], the bioavailability stood at 32%. The remaining at 1.5 h in [6] stood at 84%; in series [7], 10%. In series [8], the clearance was 21.7 mL/min/kg.
For `C[C@](O)(c1ccc(C(=O)N(C2CC2)[C@H]2CC[C@H](CC3(C(N)=O)CC3)CC2)cc1)C(F)(F)F`, the remaining at 0.5 h in series [1] and in series [2] was more than 90% throughout. For the same compound, the Activity in [3] is on record as 6.5%. In addition, the IC50 in [4] came out at 8 µM. Moreover, the results for the remaining at 1.5 h in [6] and in [7] were more than 90% and 73%, respectively. For the same compound, the fraction unbound in series [9] is 0.12; in series [10] it was 0.048.
For the compound `C[C@@](O)(c1ccc(C(=O)N(C2CC2)[C@H]2CC[C@H](CC#N)CC2)cc1)C(F)(F)F`, the remaining at 0.5 h was more than 90% in [1] and 73% in [2]. Besides, the Activity in series [3] was determined as 75%.
`C[C@](O)(c1ccc(C(=O)N(C2CC2)C2CCN(CC3(C(N)=O)CC3)CC2)cc1)C(F)(F)F`: the remaining at 0.5 h was more than 90% in [1] and 86% in series [2]. Further, the Activity in series [3] is 4%. In addition, the IC50 in series [4] was more than 10 µM. This compound registered a bioavailability in series [5] of 69%. Also, the remaining at 1.5 h was more than 90% in [6] and 69% in series [7]. Besides, the results for the fraction unbound in series [9] and in series [10] were 0.48 and 0.2, respectively. This compound also gave a clearance in series [11] of 14.8 mL/min/kg.
On to `C[C@](O)(c1ccc(C(=O)N(C2CC2)[C@H]2CC[C@@H](CCC#N)CC2)cc1)C(F)(F)F`, for which the IC50 in [12] was 0.0028 µM; in series [13] it was 0.01 µM; in [14] it was 0.13 µM; in series [4], more than 10 µM. Further, the remaining at 0.5 h in series [1] is 64%; in [2], less than 5%. The Activity in [3] was 56%.
The compound `C[C@](O)(c1ccc(C(=O)N(C2CC2)[C@H]2CC[C@H](c3cccnc3)CC2)cc1)C(F)(F)F` gave an IC50 in [4] of 2.5 µM.
For `C[C@@](O)(c1ccc(C(=O)N(C2CC2)[C@H]2CC[C@H](CCC(N)=O)CC2)cc1)C(F)(F)F`, the remaining at 0.5 h in series [1] and in [2] was more than 90% throughout. For the same compound, in [3], the Activity came to 5%. In series [4], this compound gave an IC50 of more than 10 µM. In series [15], this compound had a clearance of 50 mL/min/kg. This compound displayed a bioavailability in [5] of 22%. The remaining at 1.5 h in series [6] was 32%; in [7], less than 5%.
Turning to `C[C@](O)(c1ccc(C(=O)N(C2CC2)C2CCN(CC3(C#N)CC3)CC2)cc1)C(F)(F)F`, the remaining at 0.5 h in [1] turned out to be 86%; in series [2], 28%. Further, the Activity in series [3] is on record as 3%. In addition, the concentration for half-maximal inhibition (IC50) in series [4] is more than 10 µM.
As for `C[C@](O)(c1ccc(C(=O)N(C2CCC(CC(N)=O)CC2)C2CC2)cc1)C(F)(F)F` (mixture of isomers), in series [3], the Activity is reported as 1%.
For `C[C@@](O)(c1ccc(C(=O)N(C2CC2)[C@H]2CC[C@@H](CCC(N)=O)CC2)cc1)C(F)(F)F`, the remaining at 0.5 h in series [1] is more than 90%; in series [2] it was 72%. Besides, the Activity in series [3] is 100%. Also, in [4], the half-inhibitory concentration (IC50) was more than 10 µM.
Turning to `C[C@](O)(c1ccc(C(=O)N(C2CC2)[C@H]2CC[C@H](CCC#N)CC2)cc1)C(F)(F)F`, in series [1], the remaining at 0.5 h is more than 90%. For the same compound, in series [3], the Activity turned out to be 30%. The compound also yielded a concentration for half-maximal inhibition (IC50) in series [4] of more than 10 µM.
Turning to `CC(C)(C#N)C[C@H]1CC[C@H](N(C(=O)c2ccc([C@](C)(O)C(F)(F)F)cc2)C2CC2)CC1`, the remaining at 0.5 h is more than 90% in series [1] and 77% in [2]. In addition, the Activity in [3] was 60%.
For `C[C@@](O)(c1ccc(C(=O)N(C2CC2)[C@H]2CC[C@@H](CC#N)CC2)cc1)C(F)(F)F`, the remaining at 0.5 h was determined as 70% in series [1] and 5% in series [2]. In addition, the Activity in series [3] is 74%.
